pIC50: −log10 of the molar value. The source made the active and inactive calls. The rule behind the calls is not given here.
Experiments:
[1] = molecular target: T1, Angiotensin-converting enzyme (Oryctolagus cuniculus, UniProt P12822); experiment: Tested for 50% inhibition of Angiotensin converting enzyme(ACE) obtained from rabbit lung (in vitro)
T1 sequence (P12822 whole entry): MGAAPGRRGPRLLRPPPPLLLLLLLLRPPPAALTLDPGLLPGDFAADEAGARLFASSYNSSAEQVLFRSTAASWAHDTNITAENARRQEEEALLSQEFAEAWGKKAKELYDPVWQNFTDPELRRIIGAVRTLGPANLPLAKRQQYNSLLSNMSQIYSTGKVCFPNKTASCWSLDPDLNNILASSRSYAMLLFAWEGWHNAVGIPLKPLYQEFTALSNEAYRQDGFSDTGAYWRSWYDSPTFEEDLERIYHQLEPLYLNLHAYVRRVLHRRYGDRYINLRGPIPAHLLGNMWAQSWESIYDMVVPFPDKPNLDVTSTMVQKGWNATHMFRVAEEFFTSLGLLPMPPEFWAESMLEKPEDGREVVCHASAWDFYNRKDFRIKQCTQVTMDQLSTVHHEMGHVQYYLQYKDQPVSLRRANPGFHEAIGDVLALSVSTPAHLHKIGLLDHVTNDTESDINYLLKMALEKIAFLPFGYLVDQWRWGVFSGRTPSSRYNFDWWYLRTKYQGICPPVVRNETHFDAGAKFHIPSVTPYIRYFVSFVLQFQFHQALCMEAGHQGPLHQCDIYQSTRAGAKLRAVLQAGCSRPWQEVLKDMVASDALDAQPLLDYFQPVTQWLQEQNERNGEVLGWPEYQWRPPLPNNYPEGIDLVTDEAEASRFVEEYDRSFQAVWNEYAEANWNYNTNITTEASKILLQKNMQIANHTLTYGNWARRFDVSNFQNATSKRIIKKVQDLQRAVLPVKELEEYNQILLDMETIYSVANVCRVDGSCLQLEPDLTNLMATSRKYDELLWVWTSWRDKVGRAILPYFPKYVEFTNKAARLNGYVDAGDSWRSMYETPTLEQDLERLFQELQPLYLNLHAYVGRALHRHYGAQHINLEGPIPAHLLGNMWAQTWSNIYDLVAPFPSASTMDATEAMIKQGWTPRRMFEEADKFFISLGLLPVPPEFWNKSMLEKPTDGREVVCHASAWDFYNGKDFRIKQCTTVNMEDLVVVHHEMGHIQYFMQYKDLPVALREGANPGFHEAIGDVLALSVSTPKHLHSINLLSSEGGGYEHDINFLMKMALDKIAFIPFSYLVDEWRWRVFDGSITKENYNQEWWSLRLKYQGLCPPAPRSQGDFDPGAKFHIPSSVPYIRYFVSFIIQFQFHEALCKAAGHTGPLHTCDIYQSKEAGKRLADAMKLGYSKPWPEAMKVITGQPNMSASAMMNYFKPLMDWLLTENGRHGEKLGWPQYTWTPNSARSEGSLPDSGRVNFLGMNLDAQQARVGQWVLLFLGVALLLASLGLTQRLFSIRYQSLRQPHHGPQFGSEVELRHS
How it was run: (§1)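 ACE was partially purified from rabbit lung and incubated with the synthetic substrate Hip-His-Leu. The hippuric acid product was measured spectrophotometrically. IC50 was read graphically from a range of inhibitor concentrations within the assay's linear range. Each determination was done in duplicate and repeated once.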

Rattus norvegicus [2] = experiment: Tested for percent inhibition of maximum angiotensin I (AI) pressor response in rats on oral administration of 300 mg/kg after 0.5 hr; assay type: functional
How it was run: (§2)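 Conscious catheterized SHR were prepared as for blood pressure recording. At set times after dosing, angiotensin I was injected intraarterially in 0.5 mL. The rise in arterial pressure was recorded and expressed as percent inhibition of the angiotensin I pressor response.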

Rattus norvegicus [3] = experiment: Antihypertensive activity was measured in spontaneously hypertensive rat (SHR) by measuring the blood pressure on interarterial administration at dose of 1 mg/kg; Not significant; assay type: functional, organism-based; parameters: dose 1 mg/kg; settings: Artery
How it was run: (§3)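 Conscious, fully ambulatory SHR (250–280 g) were fitted with an arterial catheter led through an infusion swivel inside a protective spring. After 24 h recovery from surgery, rats were housed singly. Mean arterial pressure was recorded continuously after dosing over a 6-h period, with later readings up to 24 h. Rats had chow and tap water freely under a 12-h light cycle.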

Rattus norvegicus [4] = experiment: Antihypertensive activity was measured in spontaneously hypertensive rat (SHR) by measuring the blood pressure after 24 hours on interarterial administration at dose of 1 mg/kg; Not significant; assay type: functional, organism-based; parameters: dose 1 mg/kg; settings: Artery; how it was run: as §3
Thromboxane-A synthase [5] = molecular target: T2, Thromboxane-A synthase (Homo sapiens, UniProt P24557); experiment: Tested for 50% inhibition of thromboxane synthase (TxS) in human platelets (in vitro)
T2 sequence (P24557 whole entry): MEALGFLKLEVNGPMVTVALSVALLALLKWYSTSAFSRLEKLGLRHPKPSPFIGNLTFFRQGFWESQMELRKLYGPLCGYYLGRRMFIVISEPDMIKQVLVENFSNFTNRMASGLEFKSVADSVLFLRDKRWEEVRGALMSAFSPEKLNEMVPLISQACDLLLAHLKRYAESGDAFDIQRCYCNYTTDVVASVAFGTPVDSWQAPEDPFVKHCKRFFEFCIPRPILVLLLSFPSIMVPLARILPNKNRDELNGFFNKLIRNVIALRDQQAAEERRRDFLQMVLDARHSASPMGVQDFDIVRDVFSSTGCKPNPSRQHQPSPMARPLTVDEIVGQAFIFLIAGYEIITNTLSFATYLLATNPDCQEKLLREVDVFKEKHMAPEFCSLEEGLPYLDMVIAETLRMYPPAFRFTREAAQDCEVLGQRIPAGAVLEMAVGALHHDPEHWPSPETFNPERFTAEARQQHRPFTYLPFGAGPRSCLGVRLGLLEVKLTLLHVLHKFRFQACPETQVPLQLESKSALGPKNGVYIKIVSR
How it was run: (§4)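 IC50 was obtained graphically from a range of compound concentrations within the linear range of the assay. Determinations were made in duplicate and repeated once.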

[6] = molecular target: T1, Angiotensin-converting enzyme; experiment: Tested for 50% inhibition of Angiotensin converting enzyme(ACE) obtained from rabbit lung (in vitro); Not active; how it was run: as §1
Thromboxane-A synthase [7] = molecular target: T2, Thromboxane-A synthase; experiment: Tested for 50% inhibition of thromboxane synthase (TxS) in human platelets (in vitro); Not active; how it was run: as §4
Rattus norvegicus [8] = experiment: Tested for percent inhibition of maximum angiotensin I (AI) pressor response in rats on oral administration of 300 mg/kg after 5 hr; assay type: functional; how it was run: as §2
Rattus norvegicus [9] = experiment: Antihypertensive activity was measured in spontaneously hypertensive rat (SHR) by measuring the blood pressure on interarterial administration at dose of 1 mg/kg after 5 h; assay type: functional, Artery; how it was run: as §3
Rattus norvegicus [10] = experiment: Antihypertensive activity was measured in spontaneously hypertensive rat (SHR) by measuring the maximum blood pressure when administered orally at dose of 10 mg/kg after 5 h; assay type: functional; settings: route oral; how it was run: as §3
Rattus norvegicus [11] = experiment: Antihypertensive activity was measured in spontaneously hypertensive rat (SHR) by measuring the blood pressure after 24 hours when administered orally at dose of 10 mg/kg; assay type: functional; settings: route oral; how it was run: as §3
Rattus norvegicus [12] = experiment: Tested for percent inhibition of maximum angiotensin I (AI) pressor response in rats on oral administration of 300 mg/kg after 2 hr; assay type: functional; how it was run: as §2
Rattus norvegicus [13] = experiment: Antihypertensive activity was measured in spontaneously hypertensive rat (SHR) by measuring the maximum blood pressure when administered orally at dose of 5 mg/kg after 3 h; assay type: functional; settings: route oral; how it was run: as §3
Rattus norvegicus [14] = experiment: Antihypertensive activity was measured in spontaneously hypertensive rat (SHR) by measuring the blood pressure after 24 hours when administered orally at dose of 5 mg/kg; assay type: functional; settings: route oral
How it was run: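 Conscious, unrestrained, fully ambulatory SHR (250–280 g) fed normal pellet chow with free access to tap water, on a 12-h light cycle. Oral dosing used a vehicle at 1 mL/kg po. The read-out was the change in mean arterial pressure from control.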

| pIC50 [1] | pIC50 (Thromboxane-A synthase [5]) | IC50 [6] | IC50 (Thromboxane-A synthase [7]) | SMILES | other results |
| --- | --- | --- | --- | --- | --- |
| 8.22 | 8.40 | – | – | Cn1c(-c2cccnc2)c(CCCCCC(=O)NCCCC[C@H](N[C@@H]2CCc3ccccc3N(CC(=O)O)C2=O)C(=O)O)c2cc(Cl)ccc21 | inhibition in vivo at 300 mg/kg (Rattus norvegicus [2]): 81%; Max delta BP (Rattus norvegicus [3]): inactive; Delta blood pressure (Rattus norvegicus [4]): inactive |
| – | 7.00 | Not Active | – | Cc1c(-c2cccnc2)n(CCCCP(=O)(O)O)c2ccccc12 | – |
| 8.10 | – | – | Not Active | O=C(O)CN1C(=O)[C@@H](N[C@@H](CCc2ccccc2)C(=O)O)C[C@@H](O)c2ccccc21 | – |
| – | 8.05 | Not Active | – | CCOP(=O)(O)CCCCn1c(-c2cccnc2)c(C)c2ccccc21.Cl | – |
| – | – | Not Active | – | Cc1c(-c2cccnc2)n(CCCCC(=O)O)c2ccccc12 | – |
| 8.00 | – | – | – | Cn1c(-c2cccnc2)c(CCCCCC(=O)N(CCO)CCCC[C@H](N[C@H]2CCc3ccccc3N(CC(=O)O)C2=O)C(=O)O)c2cc(Cl)ccc21 | inhibition in vivo at 300 mg/kg (Rattus norvegicus [2]): 76%; inhibition in vivo at 300 mg/kg (Rattus norvegicus [8]): 30%; Max delta BP (Rattus norvegicus [9]): -23 mmHg; Max delta BP (Rattus norvegicus [10]): -42 mmHg; Delta blood pressure (Rattus norvegicus [4]): inactive; Delta blood pressure (Rattus norvegicus [11]): -30 mmHg |
| 7.70 | – | – | – | O=C(O)C(CCCCc1cccc2cncn12)CCC(=O)N1c2ccccc2C[C@H]1C(=O)O (some centres not stated) | – |
| 7.70 | – | – | Not Active | O=C([O-])CN1C(=O)C(OP(=O)([O-])CCCCc2ccccc2)CCc2ccccc21.[Na+].[Na+] (configuration not stated) | – |
| – | – | – | Not Active | CCOC(=O)C(CCc1ccccc1)NC(C)C(=O)N1CCC[C@H]1C(=O)O (single isomer, unassigned) | inhibition in vivo at 300 mg/kg (Rattus norvegicus [12]): 100%; Max delta BP (Rattus norvegicus [13]): -28 mmHg; Delta blood pressure (Rattus norvegicus [14]): -17 mmHg |
| – | – | Not Active | – | Cc1c(-c2cccnc2)n(CCCCCCCC(=O)O)c2ccccc12 | – |
